Results published in ChEMBL document CHEMBL4513216, “Probing the Open Global Health Chemical Diversity Library for Multistage-Active Starting Points for Next-Generation Antimalarials” (ACS Infect Dis, 2020).

Assay: Toxicity liver stage against HepG2, at 10uM
Format: cell-based
Set-up: test concentration 10 uM, cell line HepG2-A16-CD81EGFP
Details: human, HepG2-A16-CD81EGFP cells; read-out: INHIBITION
Summary of the method: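 Uninfected HepG2-A16-CD81EGFP cells, 3 × 10^3 per well, 1536-well, plated on prespotted compound at 10 μM final, parasite-free screening media added to match infected plates; puromycin 10 μM positive, DMSO 0.5% negative; run in parallel with 48 h PbLuc assay at 37 °C, 5% CO2; viability by CellTiter-Glo luminescence, normalized to controls.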

| SMILES | cytotoxicity at 10 µM [%] |
| --- | --- |
| Cc1cc(C)n(CC2CCCCN2C(=O)c2cnn(C)c2)n1 (centres undefined) | 6.79 |
| O=C(c1cccc(Cn2ccnc2)c1)N1CCCC(n2cccn2)C1 (centres undefined) | -0.603 |
| CN(C)CC(c1ccccc1)N(C)C(=O)c1cccc(NCC(=O)O)c1 (centres undefined) | 3.7 |
| O=C(COc1ccc(Cl)cc1Cl)N1CCCSCC1CN1CCOCC1 (centres undefined) | 4.09 |
| COc1cc(CNCCc2cnn(C)c2)cc2c1OCO2 | -9.3 |
| CNC(=O)C1CCN(C(=O)NCc2ccc(-c3ccn[nH]3)cc2)CC1 | -4.22 |
| COc1ccc(CNCc2ccnc(N3CCCC3)c2)c(OC)c1 | 3.45 |
| c1ccc(CN2CCOC3(CCN(c4ncccn4)CC3)C2)nc1 | -2.42 |
| CN1C(=O)c2cccc(NC(=O)c3cccc(S(C)(=O)=O)c3)c2C1=O | -7.75 |
| c1cnc(-c2nc(CN3CCCC(Cn4cncn4)C3)cs2)nc1 (centres undefined) | -7.91 |
| COCCN1CCN(Cc2nccs2)[C@H]2CS(=O)(=O)C[C@H]21 | -1.82 |
| CCCSc1nc(N)c(NC(=O)c2ccc(OC)c(OC)c2)c(=O)[nH]1 | -8.7 |
| CC(C)N1CCC(Nc2ccn(Cc3ccccn3)n2)C1=O (centres undefined) | -2.43 |
| c1ccc(C2CN(c3ncnc4[nH]cnc34)CCO2)cc1 (centres undefined) | 9.42 |
| COc1ccc(CN(C)C(=O)c2nnc(CN(C)C)o2)cc1 | -3.42 |
| Cn1c(CN2CCCCC2)nnc1C1CCCN(c2ccncc2F)C1 (centres undefined) | -0.37 |
| Cc1occc1C(=O)N1C[C@H](Oc2ccccn2)[C@H]2OCCC[C@H]21 | -110 |
| Cc1nccc(C(=O)NC(CN2CCCC2=O)c2ccccc2)n1 (centres undefined) | 8.01 |
| CC(C)CCCC1CN(C(=O)c2cnc[nH]2)CCO1 (centres undefined) | 2.83 |
| CCn1cc(NC(=O)NCC(C)N2CCCC2)cn1 (centres undefined) | -9.89 |
| Cc1nc(CN2CCC(C(=O)N(C)C3CCC(C)CC3)CC2)cs1 (centres undefined) | 2.84 |
| COCCc1noc(CN2CCc3nn(C(C)C)c(=O)cc3C2)n1 | -14.9 |

| SMILES | cytotoxicity at 10 µM [%] |
| --- | --- |
| Cc1nc(C)c(CNCC2(COc3cccnc3)C[C@@H](O)[C@@H](O)C2)s1 (some centres undefined) | -1.36 |
| CC(C)c1cc(C(=O)N2CCN(c3ncc4c(n3)CCOC4)CC2)on1 | 1.57 |
| COCCNC(=O)[C@@H]1CCO[C@@H]2CCN(Cc3cnn(C)c3)C[C@@H]21 | 0.341 |
| Cc1ncsc1CCN(C)C(=O)CN1CCOc2ccccc2C1 | 5.72 |
| CCC(O)(CNCc1ncc[nH]1)c1ccc(Br)cc1 (centres undefined) | 3.54 |
| Cc1ncsc1C(=O)N1CC[C@@H]2[C@@H](CC1)OCCN2c1cccnc1 | 9.4 |
| Cn1nnc2c(N3CC(C(=O)NCc4ccccc4F)C3)ncnc21 | 0.447 |
| Cc1cc(F)cc(S(=O)(=O)NC(=O)CCc2cncc(F)c2)c1 | 7.78 |
| NC(=O)N1CCC2(CC1)CC(=O)N(CC1CCCO1)c1ccccc12 (centres undefined) | 5.56 |
| COc1ccccc1-n1c(CC(C)C)nnc1SCC(=O)O | -6.71 |
| CC(=O)N1CCN(C(=O)NCc2ccccc2Cn2cncn2)CC1 | 0.0453 |
| Cc1cc(F)c(S(=O)(=O)NCCCN2CCC(O)CC2)cc1F | -25.9 |
| CCOC(=O)c1cnn(C2CCN(C(=O)CC3C=CCC3)CC2)c1N (centres undefined) | 7.87 |
| c1ccc(Cc2noc(CN3CCc4c(ncn4C4CC4)C3)n2)cc1 | 2.1 |
| O=c1[nH][nH]c2cn(-c3ccc(F)cc3)c(=O)n12 | -1.45 |
| Fc1cccnc1O[C@@H]1CC[C@H]2[C@H]1OCCN2Cc1nccs1 | 4.93 |
| CC(C)N(C)CC(=O)N1CCCC(n2ccnc2)C1 (centres undefined) | 5.56 |
| COc1ccccc1C(=O)N1CCCC1c1ncc2c(n1)CCNC2 (centres undefined) | -12.3 |
| CC(C)OC(=O)c1ccc(Cl)c(NC(=O)NCCN2CCOCC2)c1 | -54.4 |
| O=C1CC(NCc2cnc(C3CCCCC3)nc2)CN1c1ccccc1 (centres undefined) | -6.8 |
| Cn1cc(CCC(=O)NS(=O)(=O)N2CCCc3ccccc32)cn1 | 14.6 |
| O=C(NCc1ccnc(C2CCCOC2)n1)c1cccs1 (centres undefined) | 0.44 |

| SMILES | cytotoxicity at 10 µM [%] |
| --- | --- |
| CC(C)CC(CO)NC(=O)NCc1csc(N(C)C)n1 (centres undefined) | 6.07 |
| Cc1cnc(C(=O)N2C[C@H]3CN(Cc4nccs4)C[C@H]3C2)cn1 | -147 |
| COc1ccc(C(=O)O)c(OCC(=O)NC(C)c2ccc(F)cc2)c1 (centres undefined) | 1.65 |
| Cc1nc2ccc(-n3ncnc3[C@@H]3CCCN3S(C)(=O)=O)cc2s1 | -11.5 |
| CCS(=O)(=O)N1CCCC2(COCCN(c3cnccn3)C2)C1 (centres undefined) | 10.2 |
| O=C(Cn1cc(-c2ccccc2)ncc1=O)Nc1ncc[nH]1 | 5.89 |
| O=C(CCC1CCCO1)N1CCc2nc(-c3cnccn3)nc(O)c2C1 (centres undefined) | -20.3 |
| COc1cc(CCC(C)O)c(OC)c2c1OCO2 (centres undefined) | 6.79 |
| O=C(NCCOc1ncc(Cl)cc1Cl)c1cccnc1 | -3.23 |
| Cc1nn(C)c2c(NC3CCCC3)nc(C3CC3)nc12 | -0.801 |
| O=C(CCC(=O)Nc1nnc(C(F)(F)F)s1)NCC1CCCO1 (centres undefined) | 4.65 |
| CCN(CC)CCN1CCO[C@H]2[C@@H](OCc3ccncc3)CC[C@@H]21 | -4.65 |
| CC(=O)N1CCC2(CC1)NC(=O)[C@H]1CN(Cc3cccnc3)C[C@H]12 | -1.77 |
| COc1ccc(OCC2CCCN(Cc3ccncc3)C2)cc1 (centres undefined) | -8.44 |
| CC(C)CC(NC(=O)OC(C)(C)C)C(N)=O (centres undefined) | 3.29 |
| CN1CCC(Oc2ccc(-n3ccnc3-c3nccn3C)cc2)CC1 | -7.41 |
| c1csc(-c2nc(CN3CCCCC3Cn3cncn3)cs2)c1 (centres undefined) | -1.19 |
| CNC(=O)C1CCN(C(=O)c2cccn2Cc2cccs2)CC1 | -3.74 |
| O=C([C@H]1C[C@H]2OCC[C@H]2N(Cc2ccncc2)C1)N1CCCCO1 | -9.01 |
| COc1ccc2c(c1)CN(C)C(=O)CCN2CC(O)C(F)(F)F (centres undefined) | -6.84 |
| Cn1cc(CN2CCC3(CC2)COC(COc2ccccn2)C3)cn1 (centres undefined) | 0.719 |
| CN1[C@@H]2CC[C@H]1CN(c1nc(-c3ccncc3)nc3c1cnn3C)CC2 | 38.7 |

| SMILES | cytotoxicity at 10 µM [%] |
| --- | --- |
| CCn1c(CN(C)C(C)CSC)nc2c(F)cccc21 (centres undefined) | 5.73 |
| COc1cnc(C2(O)CCN(C(=O)c3ccncc3)CC2)c(OC)n1 | -4.38 |
| Cc1cnn(CC2CCCN2C(=O)c2cc3ccccc3[nH]2)c1 (centres undefined) | -0.433 |
| COc1cccc(CNCc2c(C(C)C)nn(C)c2N(C)C)c1 | -7.36 |
| c1cncc(CNc2ccc3nc(C4CCNCC4)nn3c2)c1 | -108 |
| CN(C)CCN(Cc1ccc(Cl)cc1)C(=O)c1cnccn1 | -1.85 |
| O=c1oc(-c2cccs2)nn1CC(O)c1ccccc1 (centres undefined) | 21.3 |
| CN(C)C(=O)CO[C@H]1CN(Cc2ccc3c(c2)OCO3)[C@@H]2COC[C@H]12 | 5.9 |
| CCOC1CCCN(C(=O)c2[nH]nc(C3CC3)c2Br)C1 (centres undefined) | -5.4 |
| O=C1CCC(c2nc(C3CCN(C(=O)C4CC4)CC3)no2)N1 (centres undefined) | -1.7 |
| COC(=O)CC(c1cccnc1)c1oc(C)cc(=O)c1O (centres undefined) | -0.191 |
| CCSc1ccccc1C(=O)NCCN1CCC(c2cccs2)CC1 | -7.98 |
| CCC(C)(N)c1nc(=O)c(C(C)C)c(C)[nH]1 (centres undefined) | -6.17 |
| Cc1ccc(N(Cc2ccco2)C(=O)Cc2cc(=O)n(C)[nH]2)cc1 | -152 |
| c1ccc(Cn2ccnc2CN2CCOC(Cn3cccn3)C2)cc1 (centres undefined) | -3.78 |
| CS(=O)(=O)c1ccc(NCc2ccccc2)cn1 | 13.2 |
| COc1cccc(CC(=O)N2CC[C@H]3[C@@H]2CCC(=O)N3C)c1 | -4.57 |
| NCCO[C@H]1C[C@@H](O)C12CCN(Cc1c(F)cccc1F)CC2 | -20 |
| CCc1cnc(NCCS(=O)(=O)CC(C)C)nc1 | -13 |
| CCS(=O)(=O)N1CC[C@@H]2[C@H](CC1)N(Cc1cccnc1)CCS2(=O)=O | -3.12 |
| Oc1ccccc1-c1n[nH]c(C2CCCO2)n1 (centres undefined) | -5.22 |
| O=C([C@H]1CCCO1)N1CCc2ncnc(C3CC3)c2CC1 | 4.79 |

| SMILES | cytotoxicity at 10 µM [%] |
| --- | --- |
| Cc1nc(Cc2ccccc2)nc2sc(C(=O)O)c(C)c12 | 0.986 |
| Cc1noc(C)c1CN1CCCC2(CCN(C(=O)CC3CC3)C2)C1 (centres undefined) | 7.71 |
| COc1ccc(CN(Cc2cc(C)no2)C2CC2)cc1 | -3.71 |
| C=C(C)CNC(=O)C1CCCN(C2CCN(C(C)C)CC2)C1 (centres undefined) | -0.454 |
| CCN1CCN(C(=O)c2ccnc(N(C)C)c2)CC1 | -0.0916 |
| Nc1cc2c(nn1)CCN(C(=O)CCc1ccc3c(c1)OCO3)C2 | 3.23 |
| Cc1c(C(C)Nc2ncnc3sccc23)cnn1C (centres undefined) | 40.1 |
| c1cnc2c(c1)nc1n2[C@@H](CNCc2nccs2)COC1 | -2.66 |
| c1csc(-c2nc(CN3CCCC3Cn3cncn3)co2)c1 (centres undefined) | -11.5 |
| CN(C1CCCN(c2ccccn2)C1)S(C)(=O)=O (centres undefined) | 1.07 |
| CN(C)C(=O)N1Cc2nnn(C)c2C(COCc2cccnc2)C1 (centres undefined) | 10.8 |
| c1cc(CNCC2CNc3ccnn3C2)cc(Cn2cccn2)c1 (centres undefined) | -19 |
| CCn1ncc2c1CCCC2NCc1cc(Cl)c(OC)c(OC)c1 (centres undefined) | 24.4 |
| c1ccc(C2CCCCN2Cc2nc(-c3cnccn3)no2)nc1 (centres undefined) | -8.04 |
| CC(C)(C)c1ccn(C2(C(=O)O)CCN(c3ncccc3C#N)CC2)n1 | -7.6 |
| COCC1CCCCN1C(=O)c1cc(-c2cccc(OC)c2)n[nH]1 (centres undefined) | 9.34 |
| CCC(C)(C)NC(=O)Cn1nc(C)nc1-c1ccccc1 | -15.4 |
| CC(=O)NCC(=O)N1CCC2(CC1)NC(=O)CC2c1cnn(C)c1 (centres undefined) | -0.113 |
| CN(Cc1cscn1)C1CCN(C(=O)OC(C)(C)C)CC1 | -3.76 |
| NC(=O)CCN(C(=O)CSc1ccc(F)cc1)c1ccc(F)cc1 | -2.17 |
| CC(=O)N1CCCCC[C@@H]2[C@@H]1[C@H](c1cccc(F)c1)CN2C(C)=O | 5.21 |
